For one series, the system named is Leishmania donovani. The series is described as follows: Antileishmanial activity against Leishmania donovani promastigotes after 48 hrs by Alamar blue assay. Format: functional, organism-based. A digest of the protocol: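 L. donovani promastigotes were grown in RPMI 1640 with 10% fetal calf serum at 26 C. A 3-day-old culture was diluted to 5 × 10^5 promastigotes/mL, and drug dilutions were made directly in the cell suspension. After 48 h at 26 C, growth was read by Alamar Blue fluorescence (ex 544/em 590 nm). IC50 and IC90 came from percent growth versus concentration curves.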

For the next series, the system named is Candida albicans. The series is described as follows: Antifungal activity against Candida albicans. In kind it is functional, organism-based. The method in brief: (§1)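 Modified NCCLS broth microdilution. Samples in DMSO were serially diluted in 0.9% saline and tested in duplicate. Inocula were matched to the 0.5 McFarland standard by absorbance at 630 nm, then diluted in broth. Growth, solvent and media controls were included. Plates were read at 630 nm before and after incubation, and IC50 was taken from percent growth versus concentration.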

The next series deals with Cryptococcus neoformans. Put plainly: Antifungal activity against Cryptococcus neoformans. In kind it is functional, organism-based. A digest of the protocol:
as §1

In a further series the test system is Aspergillus fumigatus. Put plainly: Antifungal activity against Aspergillus fumigatus. In kind it is functional, organism-based. The method in brief: as §1
In series [1] the test system is SK-MEL. The series is described as follows: Cytotoxicity against human SKMEL cells by neutral red assay up to 25 ug/mL. In kind it is functional, cell-based. The method in brief: (§2)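 Cells were seeded at 25,000 per well and incubated 24 h. Test samples were added at a range of concentrations, followed by a further 48 h incubation. Viable cells were quantified by Neutral Red uptake, and IC50 was read from dose curves of percent growth versus concentration.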

In the next series the test system is KB. The series is described as follows: Cytotoxicity against human KB cells by neutral red assay up to 25 ug/mL. Format: functional, cell-based. A digest of the protocol: as §2
For series [2], the system named is BT-549. Put plainly: Cytotoxicity against human BT549 cells by neutral red assay up to 25 ug/mL. Format: functional, cell-based. A digest of the protocol: as §2
The next series concerns SK-OV-3. Put plainly: Cytotoxicity against human SK-OV3 cells by neutral red assay up to 25 ug/mL. In kind it is functional, cell-based. The method in brief: as §2
The subject of a further series is Vero. The series is described as follows: Cytotoxicity against african green monkey Vero cells by neutral red assay up to 25 ug/mL. In kind it is cell-based. The following applies: chlorocebus sabaeus. A digest of the protocol: as §2
Series [3] can be described thus: Cytotoxicity against pig LLC-PK11 cells by neutral red assay up to 25 ug/mL. In kind it is cell-based, Sus scrofa. A digest of the protocol:
as §2

For series [4], the system named is BT-549. The series is described as follows: Cytotoxicity against human BT549 cells by neutral red assay. Format: functional, cell-based. The method in brief: as §2
The subject of another series is Staphylococcus aureus. Put plainly: Antibacterial activity against methicillin-resistant Staphylococcus aureus. In kind it is functional, organism-based. A digest of the protocol:
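Modified NCCLS broth microdilution. Samples in DMSO serially diluted in 0.9% saline, tested in duplicate. Inoculum set against 0.5 McFarland standard by absorbance at 630 nm, then diluted in broth. Growth, solvent and media controls included. Plates read at 630 nm before and after incubation. IC50 from percent growth vs concentration; MIC = lowest concentration with no detectable growth.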

For series [5], the system named is SK-MEL. Put plainly: Cytotoxicity against human SKMEL cells by neutral red assay. Format: functional, cell-based. A digest of the protocol:
as §2

≈ marks a conversion by molar mass, not a printed value. Calls of active or inactive are those of the source. The rule behind the calls is not given here.

Take `C[C@@H]1[C@H](O)[C@@H](C)/C=C/C=C/C=C/C=C/C=C/C=C/C=C/[C@H](O[C@@H]2O[C@H](C)[C@@H](O)[C@H](N)[C@@H]2O)C[C@@H]2O[C@](O)(C[C@@H](O)C[C@@H](O)[C@H](O)CC[C@@H](O)C[C@@H](O)CC(=O)O[C@H]1C)C[C@H](O)[C@H]2C(=O)O` [AMPHOTERICIN B]: in the series on Leishmania donovani, half-maximal inhibition (IC50) required 0.19 µg/mL (≈ 0.206 µM) and the IC90 is 0.36 µg/mL (≈ 0.39 µM).
For `CC(C)CC(=O)c1c(O)c2c(c(C(=O)CC(C)C)c1O)O[C@@]1(C)[C@H](CC[C@H]3[C@@H]1C3(C)C)C2`, the outcome with Leishmania donovani, in the series on Candida albicans, with Cryptococcus neoformans, in the series on Aspergillus fumigatus, in the series with SK-MEL [1] and in the series on KB was inactive. Further, the result with BT-549 [2] and in the series on SK-OV-3 was inactive. Also, the Activity entry (in the series with Vero; in series [3]) was “Not Active” each time.
On to `CC(C)CC(=O)c1c(O)c2c(c(C(=O)CC(C)C)c1O)O[C@@]1(CC2)[C@H]2CC[C@H](C2)C1(C)C`, for which the outcome with Leishmania donovani, with Candida albicans, with Cryptococcus neoformans, with Aspergillus fumigatus, in the series with SK-MEL [1] and in the series with KB was inactive. Besides, the outcome with BT-549 [2] and with SK-OV-3 was inactive. Also, the Activity entry (with Vero; in [3]) was “Not Active” in each case.
`CC(C)CC(=O)c1c(O)c2c(c(C(=O)CC(C)C)c1O)O[C@]1(C)C[C@@H]3[C@H](C[C@@H]1C2)C3(C)C`: the outcome in the series with Leishmania donovani, with Candida albicans, in the series on Cryptococcus neoformans, in the series on Aspergillus fumigatus, with SK-MEL [1] and with KB was inactive. The outcome in the series on BT-549 [2] and in the series with SK-OV-3 was inactive. Further, the Activity entry (in the series on Vero; in series [3]) was “Not Active” each time.
Take `CC(C)CC(=O)c1c(O)c2c(c(C(=O)CC(C)C)c1O)O[C@]1(CC2)CC[C@@H]2C[C@H]1C2(C)C`: the outcome in the series on Leishmania donovani, with Candida albicans, in the series with Cryptococcus neoformans, in the series on Aspergillus fumigatus, in the series with SK-MEL [1] and in the series on KB was inactive. Besides, the result in the series on BT-549 [2] and in the series with SK-OV-3 was inactive. For the same molecule, the Activity entry (in the series on Vero; in series [3]) was “Not Active” throughout.
For the molecule `CC(C)CC(=O)c1c(O)c(C=O)c(O)c2c1O[C@@]1(CO)[C@@H](C2)C[C@H]2C[C@@H]1C2(C)C`, the IC50 is 30 µg/mL (≈ 74.5 µM) in the series with Leishmania donovani, 22.5 µg/mL (≈ 55.9 µM) in the series on BT-549 [4] and 10 µg/mL (≈ 24.8 µM) in the series with Staphylococcus aureus. In addition, the outcome with Candida albicans, in the series with Cryptococcus neoformans, with Aspergillus fumigatus, in the series with SK-MEL [1], with KB and with SK-OV-3 was inactive. Moreover, the Activity entry (in the series on Vero; in series [3]) was “Not Active” in each case.
In the series with Leishmania donovani, `N=C(N)c1ccc(OCCCCCOc2ccc(C(=N)N)cc2)cc1` [PENTAMIDINE] yielded an IC50 of 1.2 µg/mL (≈ 3.52 µM) and an IC90 of 6 µg/mL (≈ 17.6 µM).
Turning to `CC(C)CC(=O)c1c(O)c2c(c(C(=O)CC(C)C)c1O)O[C@@]1(C)[C@@H](C2)C[C@H]2C[C@@H]1C2(C)C`, the outcome in the series with Leishmania donovani, in the series on Candida albicans, in the series with Cryptococcus neoformans, in the series on Aspergillus fumigatus, in the series with SK-MEL [1] and in the series on KB was inactive. Moreover, the result with BT-549 [2] and in the series on SK-OV-3 was inactive. In addition, the Activity result (in the series on Vero; in [3]) was “Not Active” each time.
In the case of `O=C(O)c1cn(C2CC2)c2cc(N3CCNCC3)c(F)cc2c1=O` [CIPROFLOXACIN], the MIC against Staphylococcus aureus worked out at 0.25 µg/mL (≈ 0.754 µM).
For the molecule `CC(C)CC(=O)c1c(O)c(C=O)c2c(c1O)C[C@H]1C[C@H]3C[C@H](C3(C)C)[C@@]1(CO)O2`, the 50% inhibitory concentration (IC50) in the series with Leishmania donovani amounted to 18 µg/mL (≈ 44.7 µM); with BT-549 [4], 23 µg/mL (≈ 57.1 µM); in the series with Staphylococcus aureus, 2.5 µg/mL (≈ 6.21 µM). Further, the IC90 in the series with Leishmania donovani came out at 39 µg/mL (≈ 96.9 µM). Moreover, the result in the series with Candida albicans, in the series on Cryptococcus neoformans, in the series on Aspergillus fumigatus, in the series with SK-MEL [1], in the series on KB and in the series on SK-OV-3 was inactive. Moreover, the Activity result (in the series with Vero; in series [3]) was “Not Active” throughout.
Turning to `CC1(C)[C@H]2C[C@@H]3Cc4c(O)c(C=O)c(O)c(C=O)c4O[C@]3(CO)[C@@H]1C2`, the result in the series with Leishmania donovani, in the series with Candida albicans, in the series with Cryptococcus neoformans, in the series with Aspergillus fumigatus and with SK-OV-3 was inactive. For the same molecule, the IC50 with SK-MEL [5] and in the series on BT-549 [4] was 25 µg/mL (≈ 72.2 µM) throughout. The Activity result (in the series with Vero; in series [3]) was “Not Active” throughout.
Consider `CC1(C)[C@H]2C[C@@H]3Cc4c(O)c(C=O)c(O)c(C=O)c4O[C@]3(CCO)[C@@H]1C2`, for which, in the series on Leishmania donovani, half-maximal inhibition (IC50) was put at 22 µg/mL (≈ 61 µM). The outcome in the series with Candida albicans, in the series with Cryptococcus neoformans, with Aspergillus fumigatus, with SK-MEL [1], in the series on KB and with BT-549 [2] was inactive. Also, in the series with SK-OV-3, the outcome was inactive. Further, the Activity result (in the series with Vero; in series [3]) was “Not Active” in each case.
For `CC(C)CC(=O)c1c(O)c2c(c(C(=O)CC(C)C)c1O)O[C@@]1(CCO)[C@@H](C2)C[C@H]2C[C@@H]1C2(C)C`, the outcome in the series with Leishmania donovani, in the series on Candida albicans, in the series on Cryptococcus neoformans, with Aspergillus fumigatus, with SK-MEL [1] and with KB was inactive. Further, the outcome with SK-OV-3 was inactive. The same molecule returned an IC50 in the series with BT-549 [4] of over 25 µg/mL. The Activity result (in the series on Vero; in [3]) was “Not Active” each time.
With `CC(C)CC(=O)c1c(O)c(C=O)c2c(c1O)C[C@H]1C[C@H]3C[C@H](C3(C)C)[C@@]1(C)O2` [EUGLOBAL G2], the IC50 in the series on Leishmania donovani amounted to 3.6 µg/mL (≈ 9.31 µM).
